Experimental data as given in ChEMBL document CHEMBL3593239, “PABA/NO lead optimization: Improved targeting of cytotoxicity to glutathione S-transferase P1-overexpressing cancer cells” (Bioorg Med Chem, 2015).
Activity calls are given as the source filed them. The calls are words filed in the database; no cut-off is given here.

Tests used:
[1] = Drug level in phosphate buffer treated with (Z)-1-(2-cyano-5-(4-(methylamino)benzoyloxy)-4-nitrophenoxy)-3,3-dimethyltriaz-1-ene 2-oxide at 1 uM at pH 7.4 at 37 degC after 30 secs by LC-MS analysis in presence of GSH; format: physicochemical; conditions: pH 7.4, 0.5 min
[2] = Drug level in phosphate buffer treated with (Z)-3,3-dimethyl-1-(5-(4-(methylamino)benzoyloxy)-2,4-dinitrophenoxy)triaz-1-ene 2-oxide at 1 uM at pH 7.4 at 37 degC after 1 to 30 mins by LC/MS-MS analysis; format: physicochemical; conditions: pH 7.4, 1 µM
[3] = Drug level in phosphate buffer treated with (Z)-3,3-dimethyl-1-(5-(4-(methylamino)benzoyloxy)-2,4-dinitrophenoxy)triaz-1-ene 2-oxide at 1 uM at pH 7.4 at 25 degC by HPLC trapping method; format: physicochemical; conditions: pH 7.4, 1 µM
[4] = Stability of the compound in phosphate buffer assessed as first-order initial rate constant for hydrolysis at pH 7.4 at 37 degC by HPLC trapping method; format: physicochemical
[5] = Stability of the compound in phosphate buffer assessed as pseudo-first order rate constant at pH 7.4 at 37 degC by HPLC trapping method in presence of GSH; format: physicochemical
[6] = biological target: T1, Glutathione S-transferase P (Homo sapiens, UniProt P09211); assay: Prodrug conversion in phosphate buffer assessed as GSTP1 (unknown origin)-mediated nitric oxide release at 1 uM at pH 7.4 at 37 degC after 1 to 30 mins by LC/MS-MS analysis; format: ADME; conditions: pH 7.4, 1 µM
In short: (§1)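 Test compound at 1 µM reacted with 4 mM GSH containing 4 nM GSTP1 in 0.1 M phosphate, pH 7.4, at 37 °C. Products identified by LC–MS traces taken at 60 s and 30 min.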

[7] = biological target: T2, Glutathione S-transferase A1 (Homo sapiens, UniProt P08263); assay: Drug metabolism in phosphate buffer assessed as ratio of GSTA1 (unknown origin)-mediated (S)-2-amino-5-((R)-1-(carboxymethylamino)-3-(5-hydroxy-2,4-dinitrophenylthio)-1-oxopropan-2-ylamino)-5-oxopentanoic acid formation from nitric oxide release pathway to GSTA1 (unknown origin)-mediated (Z)-1-(5-hydroxy-2,4-dinitrophenoxy)-3,3-dimethyltriaz-1-ene 2-oxide formation from nitric oxide retained pathway at 1 uM at pH 7.4 at 37 degC after 30 mins by LC-MS/MS analysis in presence of GSH; format: ADME; conditions: pH 7.4, 0.5 h
T2 sequence (P08263 whole entry): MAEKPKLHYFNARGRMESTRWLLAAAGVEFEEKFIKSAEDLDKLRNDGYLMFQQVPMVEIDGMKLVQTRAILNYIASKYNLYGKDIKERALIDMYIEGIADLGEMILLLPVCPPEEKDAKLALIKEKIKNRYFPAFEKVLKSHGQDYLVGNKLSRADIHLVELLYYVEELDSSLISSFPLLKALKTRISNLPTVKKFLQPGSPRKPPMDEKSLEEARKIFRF
In short: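 GSTA1 (4 nM)-catalysed reaction of 1 µM compound with 4 mM GSH in 0.1 M phosphate buffer, pH 7.4, 37 °C. Products analysed by LC–MS. Value is the ratio of the NO-release-pathway product to the NO-retained-pathway phenol product.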

[8] = Half life of the compound in phosphate buffer at 1 uM at pH 7.4 at 37 degC by HPLC trapping method; format: ADME
In short: (§2)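 Hydrolysis of compound at 1 µM final in 0.1 M phosphate buffer, pH 7.4, with 0.1% DMSO, run separately at 25 °C and 37 °C. Decomposition followed by HPLC, with products confirmed by LC–MS/MS. First-order rate constants were derived by initial-rate analysis.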

[9] = Half life of the compound in phosphate buffer at 1 uM at pH 7.4 at 25 degC by HPLC trapping method; format: ADME; in short: as §2
[10] = Stability of the compound in phosphate buffer assessed as first-order initial rate constant for hydrolysis at pH 7.4 at 25 degC by HPLC trapping method; format: physicochemical
HL-60 [11] = assay: Induction of SAPK/JNK phosphorylation in human HL-60 cells at 5 to 20 uM after 24 hrs by Western blot analysis
HL-60 [12] = assay: Induction of apoptosis in human HL60 cells assessed as activation of caspase 7 at >10 uM after 24 hrs by Western blot analysis; format: functional, cell-based
[13] = biological target: T2, Glutathione S-transferase A1; assay: Drug metabolism in phosphate buffer assessed as ratio of GSTA1 (unknown origin)-mediated (S)-2-amino-5-((R)-1-(carboxymethylamino)-3-(2-cyano-5-hydroxy-4-nitrophenylthio)-1-oxopropan-2-ylamino)-5-oxopentanoic acid formation from nitric oxide release pathway to GSTA1 (unknown origin)-mediated (Z)-1-(2-cyano-5-hydroxy-4-nitrophenoxy)-3,3-dimethyltriaz-1-ene 2-oxide formation from nitric oxide retained pathway at 1 uM at pH 7.4 at 37 degC after 30 mins by LC-MS/MS analysis in presence of GSH; format: ADME; conditions: pH 7.4, 0.5 h
In short: (§3)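 Products analysed by LC–MS. The ratio is the NO-release-pathway product over the NO-retained-pathway phenolic product.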

HL-60 [14] = assay: Induction of apoptosis in human HL60 cells assessed as activation of caspase 8 at >10 uM after 24 hrs by Western blot analysis; format: functional, cell-based
[15] = biological target: T1, Glutathione S-transferase P; assay: Drug metabolism in phosphate buffer assessed as formation of GSTP1 (unknown origin)-mediated (Z)-1-(5-((R)-2-((S)-4-amino-4-carboxybutanamido)-3-(carboxymethylamino)-3-oxopropylthio)-2-cyano-4-nitrophenoxy)-3,3-dimethyltriaz-1-ene 2-oxide at 1 uM at pH 7.4 at 37 degC after 5 to 30 mins by LC-MS/MS analysis in presence of GSH; format: ADME; conditions: pH 7.4, 1 µM; in short: as §1
HL-60 [16] = assay: Cytotoxicity against human HL60 cells assessed as growth inhibition after 72 hrs by MTT assay; format: functional, cell-based; conditions: HL-60, 72 h
In short: (§4)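 HL-60 and U937 cells from ATCC, grown per supplier protocol, seeded and exposed to increasing concentrations for 72 h. Viability was read with a Promega assay run per the manufacturer's protocol. Six repeats per concentration, three independent experiments. IC50 derived by curve fitting.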

HL-60 [17] = assay: Induction of apoptosis in human HL60 cells assessed as cleavage of PARP at >10 uM after 24 hrs by Western blot analysis; format: functional, cell-based
U-937 = assay: Cytotoxicity against human U937 cells assessed as growth inhibition after 72 hrs by MTT assay; format: functional, cell-based; conditions: U-937, 72 h; in short: as §4
[18] = biological target: T1, Glutathione S-transferase P; assay: Drug level in phosphate buffer assessed as GSTP1 (unknown origin)-mediated compound formation treated with (Z)-1-(2-cyano-5-(4-(methylamino)benzoyloxy)-4-nitrophenoxy)-3,3-dimethyltriaz-1-ene 2-oxide at 1 uM at pH 7.4 at 37 degC after 5 to 30 mins by LC-MS/MS analysis in presence of GSH; format: ADME; conditions: pH 7.4, 1 µM; in short: as §1
[19] = Drug level in phosphate buffer treated with (Z)-3,3-dimethyl-1-(5-(4-(methylamino)benzoyloxy)-2,4-dinitrophenoxy)triaz-1-ene 2-oxide at 1 uM at pH 7.4 at 37 degC by HPLC trapping method in presence of GSH; format: physicochemical; conditions: pH 7.4, 1 µM
[20] = biological target: T2, Glutathione S-transferase A1; assay: (§5) Drug level in phosphate buffer assessed as GSTA1 (unknown origin)-mediated compound formation from nitric oxide release pathway treated with (Z)-3,3-dimethyl-1-(5-(4-(methylamino)benzoyloxy)-2,4-dinitrophenoxy)triaz-1-ene 2-oxide at 1 uM at pH 7.4 at 37 degC after 30 mins by LC-MS/MS analysis in presence of GSH; format: ADME; conditions: pH 7.4, 0.5 h; in short: as §3
[21] = biological target: T2, Glutathione S-transferase A1; assay: (§6) Drug level in phosphate buffer assessed as GSTA1 (unknown origin)-mediated compound formation from nitric oxide release pathway treated with (Z)-1-(2-cyano-5-(4-(methylamino)benzoyloxy)-4-nitrophenoxy)-3,3-dimethyltriaz-1-ene 2-oxide at 1 uM at pH 7.4 at 37 degC after 30 mins by LC-MS/MS analysis in presence of GSH; format: ADME; conditions: pH 7.4, 0.5 h; in short: as §3
[22] = Drug level in phosphate buffer treated with (Z)-1-(4-cyano-5-(4-(methylamino)benzoyloxy)-2-nitrophenoxy)-3,3-dimethyltriaz-1-ene 2-oxide at 1 uM at pH 7.4 at 37 degC measured for 30 mins by LC-MS/MS analysis in presence of GSH; format: physicochemical; conditions: pH 7.4, 0.5 h
[23] = Drug level in phosphate buffer treated with (Z)-1-(4-cyano-5-(4-(methylamino)benzoyloxy)-2-nitrophenoxy)-3,3-dimethyltriaz-1-ene 2-oxide at 1 uM at pH 7.4 at 37 degC after 30 secs by LC-MS analysis in presence of GSH; format: physicochemical; conditions: pH 7.4, 0.5 min
[24] = biological target: T1, Glutathione S-transferase P; assay: Drug level in phosphate buffer assessed as GSTP1 (unknown origin)-mediated compound formation treated with (Z)-1-(4-cyano-5-(4-(methylamino)benzoyloxy)-2-nitrophenoxy)-3,3-dimethyltriaz-1-ene 2-oxide at 1 uM at pH 7.4 at 37 degC after 1 to 30 mins by LC-MS/MS analysis in presence of GSH; format: ADME; conditions: pH 7.4, 1 µM; in short: as §1
[25] = biological target: T2, Glutathione S-transferase A1; assay: (§7) Drug level in phosphate buffer assessed as GSTA1 (unknown origin)-mediated compound formation from nitric oxide release pathway treated with (Z)-1-(4-cyano-5-(4-(methylamino)benzoyloxy)-2-nitrophenoxy)-3,3-dimethyltriaz-1-ene 2-oxide at 1 uM at pH 7.4 at 37 degC after 30 mins by LC-MS/MS analysis in presence of GSH; format: ADME; conditions: pH 7.4, 0.5 h; in short: as §3
[26] = biological target: T2, Glutathione S-transferase A1; assay: as §6, with “retained” for “release”; format: ADME; conditions: pH 7.4, 0.5 h; in short: as §3
[27] = biological target: T2, Glutathione S-transferase A1; assay: as §5, with “retained” for “release”; format: ADME; conditions: pH 7.4, 0.5 h; in short: as §3
[28] = Drug level in phosphate buffer treated with (Z)-3,3-dimethyl-1-(5-(4-(methylamino)benzoyloxy)-2,4-dinitrophenoxy)triaz-1-ene 2-oxide at 1 uM at pH 7.4 at 37 degC by HPLC trapping method; format: physicochemical; conditions: pH 7.4, 1 µM
[29] = biological target: T2, Glutathione S-transferase A1; assay: as §7, with “retained” for “release”; format: ADME; conditions: pH 7.4, 0.5 h; in short: as §3

T1 sequence (P09211 whole entry): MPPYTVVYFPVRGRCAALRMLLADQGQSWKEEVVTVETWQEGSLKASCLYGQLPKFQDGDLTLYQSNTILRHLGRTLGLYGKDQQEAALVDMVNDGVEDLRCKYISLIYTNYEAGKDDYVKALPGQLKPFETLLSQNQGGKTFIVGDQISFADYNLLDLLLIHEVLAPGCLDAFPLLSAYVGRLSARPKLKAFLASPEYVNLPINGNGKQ

CNc1ccc(C(=O)O)cc1
Drug metabolism [1]: metabolite_detected
Drug metabolism [2]: metabolite_detected
Drug metabolism [3]: metabolite_detected

CNc1ccc(C(=O)Oc2cc(O/N=[N+](\[O-])N(C)C)c([N+](=O)[O-])cc2[N+](=O)[O-])cc1
K [4]: 5.7 ×10⁻⁴ /s
K [5]: 11.8 ×10⁻³ /s
Drug metabolism [6]: metabolite_detected
Ratio [7]: 3
half-life at 1 µM [8]: 0.333 h
half-life at 1 µM [9]: 2 h
K [10]: 9.6 ×10⁻⁵ /s

CNc1ccc(C(=O)Oc2cc(O/N=[N+](\[O-])N(C)C)c(C#N)cc2[N+](=O)[O-])cc1
Activity (HL-60 [11]): Active
Activity (HL-60 [12]): Active
K [4]: 2.1 ×10⁻⁴ /s
Ratio [13]: 1
K [5]: 2.1 ×10⁻³ /s
Activity (HL-60 [14]): Active
Drug metabolism [6]: metabolite_detected
K [10]: 3.3 ×10⁻⁵ /s
Drug metabolism [15]: metabolite_detected
IC50 (HL-60 [16]): 20 µM
Activity (HL-60 [17]): Active
IC50 (U-937): 15 µM

CN(C)/[N+]([O-])=N/Oc1cc(SC[C@H](NC(=O)CC[C@H](N)C(=O)O)C(=O)NCC(=O)O)c([N+](=O)[O-])cc1C#N
Drug metabolism [1]: metabolite_detected
Drug metabolism [18]: metabolite_detected

CNc1ccc(C(=O)Oc2cc(SC[C@H](NC(=O)CC[C@H](N)C(=O)O)C(=O)NCC(=O)O)c([N+](=O)[O-])cc2[N+](=O)[O-])cc1
Drug metabolism [2]: metabolite_detected
Drug metabolism [19]: metabolite_detected

N[C@@H](CCC(=O)N[C@@H](CSc1cc(O)c([N+](=O)[O-])cc1[N+](=O)[O-])C(=O)NCC(=O)O)C(=O)O
Drug metabolism [2]: metabolite_detected
Drug metabolism [20]: metabolite_detected

N#Cc1cc([N+](=O)[O-])c(O)cc1SC[C@H](NC(=O)CC[C@H](N)C(=O)O)C(=O)NCC(=O)O
Drug metabolism [21]: metabolite_detected

CNc1ccc(C(=O)SC[C@H](NC(=O)CC[C@H](N)C(=O)O)C(=O)NCC(=O)O)cc1
Drug metabolism [1]: metabolite_detected
Drug metabolism [2]: metabolite_detected
Drug metabolism [22]: metabolite_detected
Drug metabolism [23]: metabolite_detected

CN(C)/[N+]([O-])=N/Oc1cc(SC[C@H](NC(=O)CC[C@H](N)C(=O)O)C(=O)NCC(=O)O)c([N+](=O)[O-])cc1[N+](=O)[O-]
Drug metabolism [19]: metabolite_detected

CNc1ccc(C(=O)Oc2cc(SC[C@H](NC(=O)CC[C@H](N)C(=O)O)C(=O)NCC(=O)O)c([N+](=O)[O-])cc2C#N)cc1
Drug metabolism [24]: metabolite_detected

N#Cc1cc([N+](=O)[O-])c(SC[C@H](NC(=O)CC[C@H](N)C(=O)O)C(=O)NCC(=O)O)cc1O
Drug metabolism [25]: metabolite_detected
Drug metabolism [22]: metabolite_detected

CN(C)/[N+]([O-])=N/Oc1cc(O)c([N+](=O)[O-])cc1C#N
Drug metabolism [1]: metabolite_detected
Drug metabolism [26]: metabolite_detected

N[C@@H](CCC(=O)N[C@@H](CSc1cc(SC[C@H](NC(=O)CC[C@H](N)C(=O)O)C(=O)NCC(=O)O)c([N+](=O)[O-])cc1[N+](=O)[O-])C(=O)NCC(=O)O)C(=O)O
Drug metabolism [2]: metabolite_detected

CN(C)/[N+]([O-])=N\Oc1cc(O)c([N+](=O)[O-])cc1[N+](=O)[O-]
Drug metabolism [27]: metabolite_detected
Drug metabolism [2]: metabolite_detected
Drug metabolism [28]: metabolite_detected
Drug metabolism [19]: metabolite_detected

CN(C)/[N+]([O-])=N/Oc1cc(O)c(C#N)cc1[N+](=O)[O-]
Drug metabolism [29]: metabolite_detected
Drug metabolism [23]: metabolite_detected
